{"source": "ChEMBL document CHEMBL4304756", "about": "“Second-Generation Tryptamine Derivatives Potently Sensitize Colistin Resistant Bacteria to Colistin” (ACS Med Chem Lett, 2019)", "key": {"Escherichia coli [1]": {"system": "Escherichia coli", "assay": "Potentiation of colistin-induced antibacterial activity against Escherichia coli YD626 assessed as colistin MIC at 50 uM incubated for 16 hrs by broth microdilution method (reference value: 1 ug/ml)", "assay_type": "functional", "conditions": "YD626, 16 h"}, "Escherichia coli [2]": {"system": "Escherichia coli", "assay": "Potentiation of colistin-induced antibacterial activity against Escherichia coli YD626 harbouring mcr-1 gene assessed as colistin MIC at 50 uM incubated for 16 hrs by broth microdilution method (reference value: 8 ug/ml)", "assay_type": "functional", "conditions": "YD626, 16 h"}, "Klebsiella pneumoniae [3]": {"system": "Klebsiella pneumoniae", "assay": "Potentiation of colistin-induced antibacterial activity against Klebsiella pneumoniae 2210291 assessed as colistin MIC at 50 uM incubated for 16 hrs by broth microdilution method (reference value: 1 ug/ml)", "assay_type": "functional", "conditions": "Klebsiella pneumoniae, 2210291, 16 h"}, "Klebsiella pneumoniae [4]": {"system": "Klebsiella pneumoniae", "assay": "Potentiation of colistin-induced antibacterial activity against Klebsiella pneumoniae 2210291 harbouring mcr-1 gene assessed as colistin MIC at 50 uM incubated for 16 hrs by broth microdilution method (reference value: 16 ug/ml)", "assay_type": "functional", "conditions": "Klebsiella pneumoniae, 2210291, 16 h"}, "Acinetobacter baumannii [5]": {"system": "Acinetobacter baumannii", "assay": "Potentiation of colistin-induced antibacterial activity against Acinetobacter baumannii 17978 assessed as colistin MIC at 50 uM incubated for 16 hrs by broth microdilution method (reference value: 2 ug/ml)", "assay_type": "functional", "conditions": "Acinetobacter baumannii, 17978, 16 h"}, "Acinetobacter baumannii [6]": {"system": "Acinetobacter baumannii", "assay": "Potentiation of colistin-induced antibacterial activity against Acinetobacter baumannii 17978 harbouring mcr-1 gene assessed as colistin MIC at 50 uM incubated for 16 hrs by broth microdilution method (reference value: 16 ug/ml)", "assay_type": "functional", "conditions": "Acinetobacter baumannii, 17978, 16 h"}, "Escherichia coli [7]": {"system": "Escherichia coli", "assay": "Potentiation of colistin-induced antibacterial activity against Escherichia coli YD626 harbouring mcr-1 gene assessed as reduction in colistin MIC at 15 uM incubated for 16 hrs by broth microdilution method", "assay_type": "functional, organism-based", "outline": "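For the dose-response, colistin MIC was measured against mcr-1 plasmid-bearing E. coli, K. pneumoniae and A. baumannii while the adjuvant concentration was lowered stepwise (30, 15 μM, down to 5 μM). The aim was to find where the MIC rose above the 2 μg/mL CLSI susceptibility breakpoint.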"}, "Klebsiella pneumoniae [8]": {"system": "Klebsiella pneumoniae", "assay": "Potentiation of colistin-induced antibacterial activity against Klebsiella pneumoniae B9 assessed as reduction in colistin MIC at 20 uM incubated for 16 hrs by broth microdilution method (reference value: 512 ug/ml)", "assay_type": "functional", "conditions": "B9, 16 h"}, "Klebsiella pneumoniae [9]": {"system": "Klebsiella pneumoniae", "assay": "Potentiation of colistin-induced antibacterial activity against Klebsiella pneumoniae B9 assessed as reduction in colistin MIC at 15 uM incubated for 16 hrs by broth microdilution method (reference value: 512 ug/ml)", "assay_type": "functional", "conditions": "B9, 16 h"}, "Klebsiella pneumoniae [10]": {"system": "Klebsiella pneumoniae", "assay": "Potentiation of colistin-induced antibacterial activity against Klebsiella pneumoniae C3 assessed as reduction in colistin MIC at 20 uM incubated for 16 hrs by broth microdilution method (reference value: 512 ug/ml)", "assay_type": "functional", "conditions": "C3, 16 h", "outline": "(§1)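 Colistin MIC was measured against chromosomally colistin-resistant strains (K. pneumoniae B9, C3; A. baumannii 4106, among four strains) with adjuvant at fixed levels from 20 μM down to 7.5 μM. Fold reduction was reported against colistin alone, with the CLSI breakpoint taken as ≤2 μg/mL.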"}, "Klebsiella pneumoniae [11]": {"system": "Klebsiella pneumoniae", "assay": "Potentiation of colistin-induced antibacterial activity against Klebsiella pneumoniae C3 assessed as reduction in colistin MIC at 10 uM incubated for 16 hrs by broth microdilution method (reference value: 512 ug/ml)", "assay_type": "functional", "conditions": "C3, 16 h"}, "Klebsiella pneumoniae [12]": {"system": "Klebsiella pneumoniae", "assay": "Potentiation of colistin-induced antibacterial activity against Klebsiella pneumoniae C3 assessed as reduction in colistin MIC at 7.5 uM incubated for 16 hrs by broth microdilution method (reference value: 512 ug/ml)", "assay_type": "functional", "conditions": "C3, 16 h", "outline": "as §1"}, "Klebsiella pneumoniae [13]": {"system": "Klebsiella pneumoniae", "assay": "Potentiation of colistin-induced antibacterial activity against Klebsiella pneumoniae C3 assessed as reduction in colistin MIC at 5 uM incubated for 16 hrs by broth microdilution method (reference value: 512 ug/ml)", "assay_type": "functional", "conditions": "C3, 16 h"}, "Acinetobacter baumannii [14]": {"system": "Acinetobacter baumannii", "assay": "Potentiation of colistin-induced antibacterial activity against Acinetobacter baumannii 3941 assessed as reduction in colistin MIC at 15 uM incubated for 16 hrs by broth microdilution method (reference value: 512 ug/ml)", "assay_type": "functional", "conditions": "Acinetobacter baumannii, 3941, 16 h"}, "Acinetobacter baumannii [15]": {"system": "Acinetobacter baumannii", "assay": "Potentiation of colistin-induced antibacterial activity against Acinetobacter baumannii 3941 assessed as reduction in colistin MIC at 10 uM incubated for 16 hrs by broth microdilution method (reference value: 512 ug/ml)", "assay_type": "functional", "conditions": "Acinetobacter baumannii, 3941, 16 h"}, "Acinetobacter baumannii [16]": {"system": "Acinetobacter baumannii", "assay": "Potentiation of colistin-induced antibacterial activity against Acinetobacter baumannii 3941 assessed as reduction in colistin MIC at 7.5 uM incubated for 16 hrs by broth microdilution method (reference value: 512 ug/ml)", "assay_type": "functional", "conditions": "Acinetobacter baumannii, 3941, 16 h"}, "Acinetobacter baumannii [17]": {"system": "Acinetobacter baumannii", "assay": "Potentiation of colistin-induced antibacterial activity against Acinetobacter baumannii 4106 assessed as reduction in colistin MIC at 20 uM incubated for 16 hrs by broth microdilution method (reference value: 1024 ug/ml)", "assay_type": "functional", "conditions": "Acinetobacter baumannii, 4106, 16 h"}, "Acinetobacter baumannii [18]": {"system": "Acinetobacter baumannii", "assay": "Potentiation of colistin-induced antibacterial activity against Acinetobacter baumannii 4106 assessed as reduction in colistin MIC at 10 uM incubated for 16 hrs by broth microdilution method (reference value: 1024 ug/ml)", "assay_type": "functional", "conditions": "Acinetobacter baumannii, 4106, 16 h"}, "Acinetobacter baumannii [19]": {"system": "Acinetobacter baumannii", "assay": "Potentiation of colistin-induced antibacterial activity against Acinetobacter baumannii 4106 assessed as reduction in colistin MIC at 5 uM incubated for 16 hrs by broth microdilution method (reference value: 1024 ug/ml)", "assay_type": "functional", "conditions": "Acinetobacter baumannii, 4106, 16 h"}, "Acinetobacter baumannii [20]": {"system": "Acinetobacter baumannii", "assay": "Potentiation of colistin-induced antibacterial activity against Acinetobacter baumannii 17978 harbouring mcr-1 gene assessed as colistin sensitization activity at 30 uM incubated for 16 hrs by broth microdilution method", "assay_type": "functional, organism-based"}, "Acinetobacter baumannii [21]": {"system": "Acinetobacter baumannii", "assay": "Potentiation of colistin-induced antibacterial activity against Acinetobacter baumannii 17978 harbouring mcr-1 gene assessed as colistin sensitization activity in presence of Tween 80 at 30 uM incubated for 16 hrs by broth microdilution method", "assay_type": "functional, organism-based", "outline": "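To exclude nonspecific aggregation, colistin resensitization of A. baumannii 17978+mcr-1 was run with adjuvant at 30 μM, with and without 0.01% Tween 80.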"}, "[22]": {"assay": "Hemolytic activity in sheep RBC at 200 uM incubated for 1 hr by UV spectrophotometry", "assay_type": "ADME, cell-based, Ovis aries, Erythrocyte", "conditions": "sheep red blood cells (erythrocytes), read-out: Activity", "outline": "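Red blood cells exposed to compound at 200 μM, with percent cell lysis recorded.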"}, "[23]": {"assay": "Cytotoxicity against mouse 4T1 cells assessed as reduction in cell viability incubated for 18 hrs by MTT assay", "assay_type": "cell-based", "outline": "(§2)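 4T1 mouse mammary tumor cells exposed to compound for 18 h, alone or together with colistin at 1 μg/mL. Medium then aspirated and replaced with 0.5 mg/mL MTT in culture medium for colorimetric viability read-out. CT50 taken as the concentration giving 50% cell viability.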"}, "[24]": {"assay": "Cytotoxicity against mouse 4T1 cells assessed as reduction in cell viability in presence of 1 ug/ml colistin incubated for 18 hrs by MTT assay", "assay_type": "cell-based", "outline": "as §2"}, "Acinetobacter baumannii [25]": {"system": "Acinetobacter baumannii", "assay": "Antivirulence activity in Acinetobacter baumannii 4106 infected Galleria mellonella larvae model assessed as survival rate at 50 mg/kg measured at 24 hrs interval over 4 days", "assay_type": "functional", "outline": "(§3)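 A. baumannii 4106 was given to Galleria mellonella larvae at 6 × 10^5 CFU, the lethal inoculum found by dose escalation. Larvae were treated with colistin 50 mg/kg, adjuvant 50 mg/kg, colistin plus adjuvant (50 mg/kg each), or tigecycline 100 mg/kg as positive control. Survival was scored out to day 4.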"}, "Acinetobacter baumannii [26]": {"system": "Acinetobacter baumannii", "assay": "Antivirulence activity in Acinetobacter baumannii 4106 infected Galleria mellonella larvae model assessed as survival rate in presence of colistin at 50 mg/kg measured at 24 hrs interval over 4 days (reference value: 7 %)", "assay_type": "functional", "outline": "as §3"}}, "note": "Calls of active or inactive are those of the source. No cut-off for these calls is given here.", "data": [{"smiles": "O=C(NCCc1c[nH]c2ccc(Br)cc12)Nc1cc(Cl)c(Br)c(Cl)c1", "values": [{"measurement": "MIC", "setting": "Escherichia coli [1]", "result": 0.25, "unit": "µg/mL"}, {"measurement": "MIC", "setting": "Escherichia coli [2]", "result": 1, "unit": "µg/mL"}, {"measurement": "MIC", "setting": "Klebsiella pneumoniae [3]", "result": 0.5, "unit": "µg/mL"}, {"measurement": "MIC", "setting": "Klebsiella pneumoniae [4]", "result": 0.5, "unit": "µg/mL"}, {"measurement": "MIC", "setting": "Acinetobacter baumannii [5]", "result": 0.5, "unit": "µg/mL"}, {"measurement": "MIC", "setting": "Acinetobacter baumannii [6]", "result": 0.5, "unit": "µg/mL"}, {"measurement": "Activity", "setting": "Escherichia coli [7]", "result": "Active"}, {"measurement": "MIC", "setting": "Klebsiella pneumoniae [8]", "result": "≤ 0.25", "unit": "µg/mL"}, {"measurement": "MIC", "setting": "Klebsiella pneumoniae [9]", "result": "≤ 0.25", "unit": "µg/mL"}, {"measurement": "MIC", "setting": "Klebsiella pneumoniae [10]", "result": 0.5, "unit": "µg/mL"}, {"measurement": "MIC", "setting": "Klebsiella pneumoniae [11]", "result": 1, "unit": "µg/mL"}, {"measurement": "MIC", "setting": "Klebsiella pneumoniae [12]", "result": 2, "unit": "µg/mL"}, {"measurement": "MIC", "setting": "Klebsiella pneumoniae [13]", "result": 4, "unit": "µg/mL"}, {"measurement": "MIC", "setting": "Acinetobacter baumannii [14]", "result": 4, "unit": "µg/mL"}, {"measurement": "MIC", "setting": "Acinetobacter baumannii [15]", "result": 4, "unit": "µg/mL"}, {"measurement": "MIC", "setting": "Acinetobacter baumannii [16]", "result": 16, "unit": "µg/mL"}, {"measurement": "MIC", "setting": "Acinetobacter baumannii [17]", "result": "≤ 0.5", "unit": "µg/mL"}, {"measurement": "MIC", "setting": "Acinetobacter baumannii [18]", "result": 1, "unit": "µg/mL"}, {"measurement": "MIC", "setting": "Acinetobacter baumannii [19]", "result": 4, "unit": "µg/mL"}, {"measurement": "Activity", "setting": "Acinetobacter baumannii [20]", "result": "Active"}, {"measurement": "Activity", "setting": "Acinetobacter baumannii [21]", "result": "Active"}, {"measurement": "hemolysis at 1 h, 200 µM", "setting": "[22]", "result": "< 2.5", "unit": "%"}, {"measurement": "CC50 at 18 h", "setting": "[23]", "result": 94.1, "unit": "µM"}, {"measurement": "CC50 at 18 h", "setting": "[24]", "result": 64.9, "unit": "µM"}, {"measurement": "Activity", "setting": "Acinetobacter baumannii [25]", "result": 0, "unit": "%"}, {"measurement": "Activity", "setting": "Acinetobacter baumannii [26]", "result": 47, "unit": "%"}]}]}
